Measurements: ChEMBL document CHEMBL3046000, “Design and synthesis of 1-(benzothiazol-5-yl)-1H-1,2,4-triazol-5-ones as protoporphyrinogen oxidase inhibitors” (Bioorg Med Chem, 2013)

Columns and labels:
[1] = Phytotoxicity against 4-leaf stage Triticum aestivum (wheat) plants assessed as plant growth inhibition at 150 g ai/ha applied through spraying measured 30 days after compound treatment under greenhouse conditions; format: organism-based; settings: in vivo, read-out: GI
[2] = Phytotoxicity against four-leaf stage Brassica napus (oilseed rape) plants assessed as plant growth inhibition at 150 g ai/ha applied through spraying measured 30 days after compound treatment under greenhouse conditions; format: organism-based; settings: in vivo, read-out: GI
[3] = Phytotoxicity against four-leaf stage Zea mays cv. Anjou (maize) plants assessed as plant growth inhibition at 150 g ai/ha applied through spraying measured 30 days after compound treatment under greenhouse conditions; format: organism-based; settings: in vivo, read-out: GI
[4] = Phytotoxicity against four-leaf stage Gossypium hirsutum (cotton) plants assessed as plant growth inhibition at 150 g ai/ha applied through spraying measured 30 days after compound treatment under greenhouse conditions; format: organism-based; settings: in vivo, read-out: GI
[5] = Phytotoxicity against 4-leaf stage Glycine max (soybean) plants assessed as plant growth inhibition at 150 g ai/ha applied through spraying measured 30 days after compound treatment under greenhouse conditions; format: organism-based; settings: in vivo, read-out: GI
[6] = Phytotoxicity against four-leaf stage Oryza sativa (rice) plants assessed as plant growth inhibition at 150 g ai/ha applied through spraying measured 30 days after compound treatment under greenhouse conditions; format: organism-based; settings: in vivo, read-out: GI
[7] = Phytotoxicity against 4-leaf stage Glycine max (soybean) plants assessed as plant growth inhibition at 75 g ai/ha applied through spraying measured 30 days after compound treatment under greenhouse conditions; format: organism-based; settings: in vivo, read-out: GI
Chenopodium album [8] = test: Post-emergence herbicidal activity against Chenopodium album seedlings assessed as plant growth inhibition at 75 g ai/ha measured 15 days after compound treatment under greenhouse conditions; format: functional; settings: 360 h, read-out: GI
Chenopodium album [9] = test: Post-emergence herbicidal activity against Chenopodium album seedlings assessed as plant growth inhibition at 37.5 g ai/ha measured 15 days after compound treatment under greenhouse conditions; format: functional; settings: 360 h, read-out: GI
Capsella bursa-pastoris = test: Post-emergence herbicidal activity against Capsella bursa-pastoris assessed as plant growth inhibition at 75 g ai/ha; format: functional; settings: read-out: GI
Outline: (§1)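 Compounds formulated as 100 g/L emulsifiable concentrates in DMF with Tween-80 as emulsifier, then diluted with water. Sprayed post-emergence onto pot-grown plants in a greenhouse, with broadleaf weeds at the 2-leaf stage and grasses at the 1-leaf stage. Clay soil with 1.6% organic matter and CEC 12.1 […]; relative humidity about 50%. Rate (g ai/ha) = active ingredient ÷ pot surface area. Untreated and DMF + Tween-80 solvent controls.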

Symphyotrichum subulatum = test: Post-emergence herbicidal activity against Symphyotrichum subulatum assessed as plant growth inhibition at 75 g ai/ha; format: functional; settings: read-out: GI; outline: as §1
Boehmeria nivea = test: Post-emergence herbicidal activity against Boehmeria nivea assessed as plant growth inhibition at 75 g ai/ha; format: functional; settings: read-out: GI; outline: as §1
Amaranthus spinosus = test: Post-emergence herbicidal activity against Amaranthus spinosus assessed as plant growth inhibition at 75 g ai/ha; format: functional; settings: read-out: GI; outline: as §1
Eleusine indica = test: Post-emergence herbicidal activity against Eleusine indica assessed as plant growth inhibition at 75 g ai/ha; format: functional; settings: read-out: GI; outline: as §1
Cerastium arvense = test: Post-emergence herbicidal activity against Cerastium arvense assessed as plant growth inhibition at 75 g ai/ha; format: functional; settings: read-out: GI; outline: as §1
Veronica polita = test: Post-emergence herbicidal activity against Veronica polita assessed as plant growth inhibition at 75 g ai/ha; format: functional; settings: read-out: GI; outline: as §1
Senna tora = test: Post-emergence herbicidal activity against Senna tora assessed as plant growth inhibition at 75 g ai/ha; format: functional; settings: read-out: GI; outline: as §1
Alkekengi officinarum = test: Post-emergence herbicidal activity against Physalis alkekengi assessed as plant growth inhibition at 75 g ai/ha; format: functional; settings: read-out: GI; outline: as §1
Phytolacca acinosa = test: Post-emergence herbicidal activity against Raddix phytolaccae assessed as plant growth inhibition at 75 g ai/ha; format: functional; settings: read-out: GI; outline: as §1
Ammannia baccifera = test: Post-emergence herbicidal activity against Ammannia baccifera assessed as plant growth inhibition at 75 g ai/ha; format: functional; settings: read-out: GI; outline: as §1
Ludwigia prostrata = test: Post-emergence herbicidal activity against Ludwigia prostrata assessed as plant growth inhibition at 75 g ai/ha; format: functional; settings: read-out: GI; outline: as §1
Commelina communis = test: Post-emergence herbicidal activity against Commelina communis (Asiatic dayflower) assessed as plant growth inhibition at 75 g ai/ha; format: functional; settings: read-out: GI; outline: as §1
Myosoton aquaticum = test: Post-emergence herbicidal activity against Myosoton aquaticum assessed as plant growth inhibition at 75 g ai/ha; format: functional; settings: read-out: GI; outline: as §1
Sonchus asper = test: Post-emergence herbicidal activity against Sonchus asper assessed as plant growth inhibition at 75 g ai/ha; format: functional; settings: read-out: GI; outline: as §1
Polygonum humifusum = test: Post-emergence herbicidal activity against Polygonum humifusum assessed as plant growth inhibition at 75 g ai/ha; format: functional; settings: read-out: GI; outline: as §1
Solanum nigrum = test: Post-emergence herbicidal activity against Solanum nigrum (black nightshade) assessed as plant growth inhibition at 75 g ai/ha; format: functional; settings: read-out: GI; outline: as §1
Chenopodium album [10] = test: Post-emergence herbicidal activity against Chenopodium album seedlings assessed as plant growth inhibition at 150 g ai/ha measured 15 days after compound treatment under greenhouse conditions; format: functional; settings: 360 h, read-out: GI
Amaranthus retroflexus [11] = test: Post emergence herbicidal activity against Amaranthus retroflexus seedlings assessed as plant growth inhibition at 75 g ai/ha measured 15 days after compound treatment under greenhouse conditions; format: functional; settings: 360 h, read-out: GI
Amaranthus retroflexus [12] = test: Post emergence herbicidal activity against Amaranthus retroflexus seedlings assessed as plant growth inhibition at 37.5 g ai/ha measured 15 days after compound treatment under greenhouse conditions; format: functional; settings: 360 h, read-out: GI
Amaranthus retroflexus [13] = test: Post emergence herbicidal activity against Amaranthus retroflexus seedlings assessed as plant growth inhibition at 150 g ai/ha measured 15 days after compound treatment under greenhouse conditions; format: functional; settings: 360 h, read-out: GI
Brassica juncea [14] = test: Post-emergence herbicidal activity against Brassica juncea seedlings assessed as plant growth inhibition at 75 g ai/ha measured 15 days after compound treatment under greenhouse conditions; format: functional; settings: 360 h, read-out: GI
Brassica juncea [15] = test: Post-emergence herbicidal activity against Brassica juncea seedlings assessed as plant growth inhibition at 37.5 g ai/ha measured 15 days after compound treatment under greenhouse conditions; format: functional; settings: 360 h, read-out: GI
Brassica juncea [16] = test: Post-emergence herbicidal activity against Brassica juncea seedlings assessed as plant growth inhibition at 150 g ai/ha measured 15 days after compound treatment under greenhouse conditions; format: functional; settings: 360 h, read-out: GI
Setaria faberi [17] = test: Post-emergence herbicidal activity against Setaria faberi (Giant Foxtail) seedlings assessed as plant growth inhibition at 75 g ai/ha measured 15 days after compound treatment under greenhouse conditions; format: functional; settings: 360 h, read-out: GI
Setaria faberi [18] = test: Post-emergence herbicidal activity against Setaria faberi (Giant Foxtail) seedlings assessed as plant growth inhibition at 37.5 g ai/ha measured 15 days after compound treatment under greenhouse conditions; format: functional; settings: 360 h, read-out: GI
Setaria faberi [19] = test: Post-emergence herbicidal activity against Setaria faberi (Giant Foxtail) seedlings assessed as plant growth inhibition at 150 g ai/ha measured 15 days after compound treatment under greenhouse conditions; format: functional; settings: 360 h, read-out: GI
Digitaria sanguinalis [20] = test: Post-emergence herbicidal activity against Digitaria sanguinalis (hairy crabgrass) seedlings assessed as plant growth inhibition at 75 g ai/ha measured 15 days after compound treatment under greenhouse conditions; format: functional; settings: 360 h, read-out: GI
Digitaria sanguinalis [21] = test: Post-emergence herbicidal activity against Digitaria sanguinalis (hairy crabgrass) seedlings assessed as plant growth inhibition at 37.5 g ai/ha measured 15 days after compound treatment under greenhouse conditions; format: functional; settings: 360 h, read-out: GI
Digitaria sanguinalis [22] = test: Post-emergence herbicidal activity against Digitaria sanguinalis (hairy crabgrass) seedlings assessed as plant growth inhibition at 150 g ai/ha measured 15 days after compound treatment under greenhouse conditions; format: functional; settings: 360 h, read-out: GI
Echinochloa crus-galli [23] = test: Post emergence herbicidal activity against Echinochloa crus-galli (barnyard grass) seedlings assessed as plant growth inhibition at 75 g ai/ha measured 15 days after compound treatment under greenhouse conditions; format: functional; settings: 360 h, read-out: GI
Echinochloa crus-galli [24] = test: Post emergence herbicidal activity against Echinochloa crus-galli (barnyard grass) seedlings assessed as plant growth inhibition at 37.5 g ai/ha measured 15 days after compound treatment under greenhouse conditions; format: functional; settings: 360 h, read-out: GI
Echinochloa crus-galli [25] = test: Post emergence herbicidal activity against Echinochloa crus-galli (barnyard grass) seedlings assessed as plant growth inhibition at 150 g ai/ha measured 15 days after compound treatment under greenhouse conditions; format: functional; settings: 360 h, read-out: GI
[26] = molecular target: T1, Protoporphyrinogen oxidase, chloroplastic (Nicotiana tabacum, UniProt O24163); test: Inhibition of Nicotiana tabacum (tobacco) recombinant PPO assessed as protoporphyrin IX formation at room temperature by fluorimetric assay
T1 sequence (O24163 whole entry): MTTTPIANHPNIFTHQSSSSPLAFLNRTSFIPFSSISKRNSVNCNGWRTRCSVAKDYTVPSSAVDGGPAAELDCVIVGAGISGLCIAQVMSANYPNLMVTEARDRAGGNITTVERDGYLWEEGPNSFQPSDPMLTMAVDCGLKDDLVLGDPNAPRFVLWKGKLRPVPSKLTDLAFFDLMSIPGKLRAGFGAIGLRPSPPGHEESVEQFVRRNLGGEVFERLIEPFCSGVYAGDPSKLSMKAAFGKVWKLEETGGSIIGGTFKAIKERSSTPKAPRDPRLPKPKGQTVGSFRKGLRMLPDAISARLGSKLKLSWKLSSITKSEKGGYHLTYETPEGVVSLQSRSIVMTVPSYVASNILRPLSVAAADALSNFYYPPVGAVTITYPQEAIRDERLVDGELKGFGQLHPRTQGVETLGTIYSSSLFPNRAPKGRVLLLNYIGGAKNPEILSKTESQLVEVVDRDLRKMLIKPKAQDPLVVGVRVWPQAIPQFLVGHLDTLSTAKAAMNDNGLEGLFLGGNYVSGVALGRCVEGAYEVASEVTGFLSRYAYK

Ki [26]: 240 nM
Compound: CCOC(=O)C(C)Sc1nc2cc(-n3nc(C)n(C(F)F)c3=O)c(F)cc2s1 (stereo not drawn)
inhibition at 720 h [1]: 80% | inhibition at 720 h [2]: 100% | inhibition at 720 h [3]: 30% | inhibition at 720 h [4]: 70% | inhibition at 720 h [5]: 0% | inhibition at 720 h [6]: 50% | inhibition at 720 h [7]: 0% | inhibition of growth at 75 g/ha (Chenopodium album [8]): 60% | inhibition of growth at 37.5 g/ha (Chenopodium album [9]): 60% | inhibition of growth at 75 g/ha (Capsella bursa-pastoris): 100% | inhibition of growth at 75 g/ha (Symphyotrichum subulatum): 100% | inhibition of growth at 75 g/ha (Boehmeria nivea): 100% | inhibition of growth at 75 g/ha (Amaranthus spinosus): 100% | inhibition of growth at 75 g/ha (Eleusine indica): 100% | inhibition of growth at 75 g/ha (Cerastium arvense): 100% | inhibition of growth at 75 g/ha (Veronica polita): 100% | inhibition of growth at 75 g/ha (Senna tora): > 90% | inhibition of growth at 75 g/ha (Alkekengi officinarum): > 90% | inhibition of growth at 75 g/ha (Phytolacca acinosa): > 90% | inhibition of growth at 75 g/ha (Ammannia baccifera): > 90% | inhibition of growth at 75 g/ha (Ludwigia prostrata): > 90% | inhibition of growth at 75 g/ha (Commelina communis): > 90% | inhibition of growth at 75 g/ha (Myosoton aquaticum): > 90% | inhibition of growth at 75 g/ha (Sonchus asper): 100% | inhibition of growth at 75 g/ha (Polygonum humifusum): 100% | inhibition of growth at 75 g/ha (Solanum nigrum): 100% | inhibition of growth at 150 g/ha (Chenopodium album [10]): ≥ 90% | inhibition of growth at 75 g/ha (Amaranthus retroflexus [11]): 80% | inhibition of growth at 37.5 g/ha (Amaranthus retroflexus [12]): 80% | inhibition of growth at 150 g/ha (Amaranthus retroflexus [13]): ≥ 90% | inhibition of growth at 75 g/ha (Brassica juncea [14]): ≥ 90% | inhibition of growth at 37.5 g/ha (Brassica juncea [15]): ≥ 90% | inhibition of growth at 150 g/ha (Brassica juncea [16]): ≥ 90% | inhibition of growth at 75 g/ha (Setaria faberi [17]): ≥ 90% | inhibition of growth at 37.5 g/ha (Setaria faberi [18]): ≥ 90% | inhibition of growth at 150 g/ha (Setaria faberi [19]): ≥ 90% | inhibition of growth at 75 g/ha (Digitaria sanguinalis [20]): 80% | inhibition of growth at 37.5 g/ha (Digitaria sanguinalis [21]): 80% | inhibition of growth at 150 g/ha (Digitaria sanguinalis [22]): ≥ 90% | inhibition of growth at 75 g/ha (Echinochloa crus-galli [23]): 80% | inhibition of growth at 37.5 g/ha (Echinochloa crus-galli [24]): 80% | inhibition of growth at 150 g/ha (Echinochloa crus-galli [25]): ≥ 90%
